IMP-1 inh-1 – inhibitors of Pseudomonas aeruginosa IMP-1 metallo-beta-lactamase; purified IMP-1, nitrocefin hydrolysis, epi-absorbance fluorescence; AID 1556; inhibition, % at 5.6 µM; actives 0.45% (n = 290,000);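 active = inhibition above the mean plus 3 SD of all compounds in the same screening run, cut at about 4.5% in these data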;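 also: 0% = IMP-1 with DMSO and 100% = DMSO wells lacking enzyme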
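Material – recombinant IMP-1 enzyme, purified · Amount – IMP-1 0.2 nM before substrate addition · Medium – HEPES buffer pH 7.1 with ZnSO4 and Brij 35 · Timing – 25 °C, 15 min preincubation, 25 min reaction · Measured by – plate fluorescence quenching by hydrolysis product, ex 480/em 530 nm · Read-out – percent enzyme inhibition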
PfM18AAP inh-1 – PfM18AAP enzyme inhibition | recombinant PfM18AAP, H-Glu-NHMec fluorogenic cleavage | inhibition, % at 7.35 µM | actives 1.2% (n = 290,000) | AID 1822;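 active = inhibition above the campaign mean inhibition over all tested compounds plus 3 SD, cut at about 28% in these data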;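 also: 0% = plate median of test compound wells and 100% = 2 mM ZnCl2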
VIM-2 inhibitor – inhibitors of Pseudomonas aeruginosa VIM-2 metallo-beta-lactamase. purified VIM-2, nitrocefin hydrolysis, epi-absorbance fluorescence. inhibition, % at 5.6 µM. actives 0.89% (n = 290,000);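 active = inhibition above the mean of all tested compounds plus 3 SD, cutoff set per screening run, cut at about 7.5% in these data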;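 also: red hydrolysis product quenches plate fluorescence so inhibitors raise well fluorescence; 0% = enzyme with DMSO and 100% = DMSO without enzyme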
sPLA2-III inh – Blocks human group III sPLA2 activity | Q9NZ20 | QFRET BODIPY PC-A2 liposome hydrolysis, fluorescence | inhibition, % at 12.2 µM | actives 0.56% (n = 370,000) | AID 743126;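 active = inhibition above mean plus 3 SD of compounds lying within the high and low control bounds, cut at about 19% in these data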;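 also: 0% = median of test compound wells and 100% = no enzyme DMSO wells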
Target sequence (Q9NZ20 whole entry, looked up): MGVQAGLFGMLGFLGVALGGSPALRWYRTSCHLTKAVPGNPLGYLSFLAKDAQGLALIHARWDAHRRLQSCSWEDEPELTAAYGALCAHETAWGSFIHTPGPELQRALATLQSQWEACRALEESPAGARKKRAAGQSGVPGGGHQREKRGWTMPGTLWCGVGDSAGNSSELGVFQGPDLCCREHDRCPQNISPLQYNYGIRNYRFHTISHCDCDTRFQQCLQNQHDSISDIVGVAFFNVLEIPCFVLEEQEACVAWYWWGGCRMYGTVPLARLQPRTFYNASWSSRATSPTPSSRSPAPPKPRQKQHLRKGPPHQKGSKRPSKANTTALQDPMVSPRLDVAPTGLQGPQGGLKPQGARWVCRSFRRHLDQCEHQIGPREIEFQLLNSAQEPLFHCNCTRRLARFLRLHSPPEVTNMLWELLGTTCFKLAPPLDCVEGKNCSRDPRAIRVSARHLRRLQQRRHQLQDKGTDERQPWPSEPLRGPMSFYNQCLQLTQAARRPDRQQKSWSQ
IMP-1 inh-2 – IMP-1 inhibition, counter-screen for VIM-2 inhibitors. AID 1856. shares compounds with VIM-2 inhibitor. purified IMP-1, nitrocefin hydrolysis, epi-absorbance fluorescence. inhibition, % at 5.6 µM. 1,300 tested, under 10 active; call rule not given here;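 also: 0% = enzyme with vehicle and 100% = vehicle without enzyme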
VIM-2 FRET ctr – VIM-2 FRET inhibition, artifact counter-screen; inhibition, % at 5.6 µM; actives 23% (n = 1,300); AID 1857; shares compounds with VIM-2 inhibitor; purified VIM-2, CCF2 FRET substrate hydrolysis;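 active = inhibition above the mean of all tested compounds plus 3 SD, cut at about 19% in these data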;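 also: 0% = VIM-2 plus DMSO and 100% = no enzyme wells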
TEM-1 inh – TEM-1 inhibition, counter-screen for VIM-2 inhibitors | shares compounds with VIM-2 inhibitor | Purified TEM-1, nitrocefin hydrolysis, epi-absorbance fluorescence | inhibition, % at 5.6 µM | actives 3% (n = 1,300) | AID 1866;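 active = inhibition above that campaign's mean inhibition plus 3 SD, cut at about 0.46% in these data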;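 also: 0% = TEM-1 with DMSO and 100% = TEM-1 with 100 µM potassium clavulanate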
VIM-2 confirm 2 – confirmation of P. aeruginosa VIM-2 metallo-beta-lactamase inhibitors; actives 96% (n = 1,300); inhibition, % at 5.6 µM; purified VIM-2, nitrocefin hydrolysis, epi-absorbance; shares compounds with VIM-2 inhibitor;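 active = inhibition of the VIM-2 beta-lactamase enzyme above about 11% from the earlier first-round screen, limit read from the data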;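 also: 0% = VIM-2 with DMSO and 100% = buffer wells without enzyme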
PfM18AAP inh-2 – confirmation of Plasmodium falciparum M18 aspartyl aminopeptidase inhibitors; inhibition, % at 7.35 µM; recombinant PfM18AAP, H-Glu-NHMec fluorogenic cleavage; actives 28% (n = 2,400); shares compounds with PfM18AAP inh-1;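 active = mean inhibition over replicate wells above the hit cutoff set for the earlier primary screen, cut at about 29% in these data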;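 also: 0% = median of test compound wells and 100% = 2 mM ZnCl2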
CTSL1 counter – Cathepsin L (human) inhibition, confirmation | shares compounds with PfM18AAP inh-1 | purified cathepsin L1, Z-Leu-Arg-MCA fluorescence | inhibition, % at 5.96 µM | 2,400 tested, under 10 active;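 active = average inhibition across replicates above the hit cutoff set in the earlier primary screen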;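 also: 0% = median of test compound wells and 100% = Z-Phe-Ala-diazomethylketone 1 µM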
The depositor's hits bear a star; / = no result shown. Most compounds without a hit are left out; they make up all but 2.4% or so of the library.

SMILES	IMP-1 inh-1	PfM18AAP inh-1	VIM-2 inhibitor	sPLA2-III inh	IMP-1 inh-2	VIM-2 FRET ctr	TEM-1 inh	VIM-2 confirm 2	others
CC(C)(C)c1csc(NC(=O)c2ccccc2O)n1	-2.5	-9.2	0.6	-23.3	/	/	/	/
NC(=S)N/N=C/c1ccc(C23CC4CC(CC(C4)C2)C3)cc1	0.6	6.5	1.3	/	/	/	/	/
Cc1ccc(C)n1CCN1CCN(C(=O)CSc2nc3ccccc3nc2N2CCOCC2)CC1	-0.9	9.4	16.0*	-1.5	-3.4	-5.1	-7.8	14.6*
CCN1/C(=C\C=C(C(C)=O)C(C)=O)Sc2ccccc21	-2.7	2.7	1.3	-23.7	/	/	/	/
CN(CCCNC(=O)c1cc2c(Cl)nc3ccccc3c2s1)Cc1ccccc1	0.9	5.2	22.0*	-20.9	-1.9	2.2	-7.2	31.0*
COc1ccccc1[C@@]1(C)ON(c2ccccc2C(F)(F)F)C1=O	/	/	/	-1.6	/	/	/	/
CCCCn1c(-c2sccc2C)n[nH]c1=S	-1.7	32.0*	38.9*	11.7	-2.0	67.0*	-8.2	50.1*	PfM18AAP inh-2=0.9;CTSL1 counter=4.9
COc1ccc(OC)c(C2C(C(=O)c3ccco3)=C(O)C(=O)N2Cc2cccnc2)c1 (stereo not given)	-1.5	11.8	61.1*	-0.9	-2.4	78.2*	-5.0	67.9*
Cc1cc(OCC(=O)NCc2ccncc2)c2c(C)c(C)c(=O)oc2c1	0.4	-0.7	43.8*	5.2	-3.1	-0.1	-8.7	55.1*
COc1ccc(NC(=S)Nc2cccc([N+](=O)[O-])c2)cc1	-1.1	1.1	-1.1	10.5	/	/	/	/
CCOC(=O)c1c(NC(=O)CSc2ncn[nH]2)sc(C(C)=O)c1C	-3.8	33.0*	23.5*	-50.4	-2.1	-1.6	-6.2	32.2*	PfM18AAP inh-2=23.4;CTSL1 counter=5.0
CNC(=O)c1cc2c(s1)CCCCCC2	-4.7	5.6	-5.3	-0.2	/	/	/	/
CCN1CCN(c2ccc(NC(=O)c3ccc(Cl)c(N4CCCC4=O)c3)cc2)CC1	-4.1	-9.2	25.9*	13.8	-2.0	-0.6	-5.0	42.3*
CC1CNC(=S)N(c2ccccc2)C1=O (stereo not given)	/	/	/	6.6	/	/	/	/
O=C(NCc1ccco1)c1cccn2c(=O)c3sccc3nc12	-1.8	6.7	19.4*	6.9	-1.7	-2.8	-8.0	34.1*
Cc1c(Cl)c(-c2n[nH]c(=S)n2-c2ccccc2)nn1C	-5.2	14.2	19.3*	1.5	-3.4	44.1*	-8.2	26.5*
Cc1ccc(CNC(=O)CSc2nnc3n2CCCCC3)cc1	/	/	/	3.4	/	/	/	/
COc1ccccc1OCC(=O)Nc1cc2c(cc1C(=O)O)OCCCO2	-3.3	6.8	-4.2	-2.8	/	/	/	/
O=C(CSc1nnc(Nc2ccccc2F)s1)NCC1CCCO1 (stereo not given)	/	/	/	15.9	/	/	/	/
Cc1c(Cc2ccccc2)sc(/N=C/c2ccc3ccccc3c2)c1C(N)=O	1.5	-16.7	-0.8	/	/	/	/	/
O=C(NCCc1ccccc1F)c1ccc2c(c1)ncn2C1CCCCC1	/	/	/	6.0	/	/	/	/
CCSc1ccc([C@@H]2[C@@H]3C(=O)N(CC)C(=O)[C@@H]3[C@]3(C(=O)OC)CCCN23)cc1	/	/	/	-10.1	/	/	/	/
O=C(NCc1cccc(Cl)c1)c1cccc2c(-c3cccnc3)coc12	/	/	/	-12.9	/	/	/	/
CC(c1ccccc1)n1c(Cn2ncc3ccccc3c2=O)n[nH]c1=S (stereo not given)	-2.9	7.2	-1.8	6.4	/	/	/	/
O=[N+]([O-])c1c(Nc2ccc(O)cc2)cc(Cl)c2nonc12	-2.8	-22.7	22.1*	5.5	-3.6	12.4	-8.4	31.8*
CC(CCn1cccn1)NC(=O)c1cc(COc2ccc(F)cc2Cl)on1 (stereo not given)	-0.7	1.3	2.5	3.3	/	/	/	/
CC(C)Sc1nc(SCC(=O)O)c2c3c(sc2n1)COC(C)(C)C3	-0.3	-5.4	24.2*	3.0	-4.1	22.7*	-5.0	8.8*
CC(C)Cn1c(-c2ccccc2F)n[nH]c1=S	1.4	32.5*	19.2*	8.1	-2.5	30.3*	-7.1	20.9*	PfM18AAP inh-2=1.3;CTSL1 counter=-0.9
COC(=O)c1c(NC(=O)c2ccccc2OC)sc(C(=O)N2CCOCC2)c1C	-1.9	0.3	14.2*	2.0	-3.3	2.3	-7.3	20.1*
Cc1ccc2nc3c(c(Nc4ccc(O)cc4)c2c1)CCC3	-3.6	33.1*	18.7*	-1.8	-3.2	-1.5	-5.3	31.6*	PfM18AAP inh-2=10.1;CTSL1 counter=-0.7
